System: MS2 coat protein
Assay: apparent Kd, MS2 coat protein; higher = weaker binding; RNA-MaP array
Summary of the method: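 Binding of fluorescently labeled MS2 coat protein, at 1.5 nM to 3 μM and room temperature, was measured with or without input ligand on designed RNAs transcribed on an Illumina sequencing chip from sequenced DNA templates. Apparent Kd was defined as the median of per-cluster binding-curve fits. No design measured on fewer than 10 clusters was kept.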

[1] = designed as: OFF switch for flavin mononucleotide, no ligand
[2] = ligand present: flavin mononucleotide, designed as: OFF switch for flavin mononucleotide
[3] = designed as: ON switch for flavin mononucleotide, no ligand
[4] = ligand present: flavin mononucleotide, designed as: ON switch for flavin mononucleotide

Q: Which “apparent Kd” value [1] does the source give for “UGUAACACAGGAUAUACAUAGGCCAGCCACUGACUCAGGUCACAUGAGGAUCACCCAUGUAGAAGGGUGCUGAA” here?
A: Its value is 116 nM.

Q: And the “apparent Kd” value [2]?
A: The value was 84.1 nM.

Q: Which results are given for “GCCGACCUCACAUGAGGAUCACCCAUGUGCCGGAAACUACUGAGAAGGGCUCUAAUUCCAGGCGAGCAGGAUAUCAUAAAAUAG”?
A: apparent Kd [3]: 17.4 nM; apparent Kd [4]: 8.78 nM

Q: Which results are given for “GUACCACAGUCGGCCGCCACUAAGUUGUAUUCCAGCAGGACGAAACAUGAGGAUCACCCAUGUCCUAGGACCGGGACUUCCGUCG”?
A: apparent Kd (designed as: ON switch for tryptophan, no ligand): 21.2 nM; apparent Kd (ligand present: tryptophan, designed as: ON switch for tryptophan): 21.6 nM

Q: For “CGGUGGUGAGGAUAUCAAAUGUGGAAGGAGAAGACACCCAGUGAGAAGGCACAUGAGGAUCACCCAUGUACAGC”, which “apparent Kd” value [1] is on record?
A: Its value is 10.7 nM.

Q: What about the “apparent Kd” value [2] of the same sequence?
A: The value was 6 nM.

Q: Which results are given for “GAGUCGCGAGGAUAUGGAAUGGACUACAUGAGGAUCACCCAUGUCCUUUCCCUUGUUUGUCCAGAAGGCGCCAUCC”?
A: apparent Kd [1]: 27 nM; apparent Kd [2]: 24.4 nM

Q: With “UCGCUGUAAGAGAAGGGCUCUGCAUGAGCACAUGAGGAUCACCCAUGUAAGAUCCUAAAGUACGAGCAGGAUAUCUCCGAGUGG” as the sequence, how does the “apparent Kd” value [1] read?
A: The value was 106 nM.

Q: And the “apparent Kd” value [2]?
A: Its value is 77.3 nM.

Q: For “AGCGACAUGAGGAUCACCCAUGUGUUAGCUAAGCCUCUCAGCAGAAGGGAUGGUGUCCCAGAUGAUCAGGAUAUGCUGUUUUUG”, which “apparent Kd” value [1] is on record?
A: The value was 32.2 nM.

Q: What about the “apparent Kd” value [2] of the same sequence?
A: The value was 23.9 nM.

Q: Which “apparent Kd” value [1] does the source give for “UUUAUGUCAGGAUAUCCAACACUAUGGGAAAGUAAAUAUAGGGAGAAGGGACAUGAGGAUCACCCAUGUCAACA” here?
A: The value was 8.12 nM.

Q: What about the “apparent Kd” value [2] of the same sequence?
A: The value was 8.59 nM.

Q: With “AUGUAGUCGGUAGGAUAUACGAGUCUGAUAACAGUAGAAGGACCGAGUACGGCUCCGCAGUACAUGAGGAUCACCCAUGUGAUC” as the sequence, how does the “apparent Kd” value [3] read?
A: The value was 533 nM.

Q: And the “apparent Kd” value [4]?
A: The value was 286 nM.

Q: With “UAAUAGAUUACGGCCGCCACUGAAGUGGACUUUAUGAGCAGGAUUCACAUGAGGAUCACCCAUGUCAGGACCGGGUACGUCCAUA” as the sequence, how does the “apparent Kd” value (designed as: OFF switch for tryptophan, no ligand) read?
A: Its value is 39.2 nM.

Q: And the “apparent Kd” value (ligand present: tryptophan, designed as: OFF switch for tryptophan)?
A: The value was 45.4 nM.

Q: For “AUAAUAGUAGGAUAUACAUGAGGAUCACCCAUGUGACCGCUCAAAGAUAGCGAUGCUCGUAGAAGGACUGUGGA”, which “apparent Kd” value [1] is on record?
A: The value was 21.3 nM.

Q: And the “apparent Kd” value [2]?
A: Its value is 21.8 nM.

Q: How did the “apparent Kd” value [1] turn out when “CUCCUGGAAGGAUAUGUGUUUCAGGACAUGAGGAUCACCCAUGUAGAACCUCUCUCCCGCACAGAAGGUCCAUUGU” was run?
A: Its value is 74.3 nM.

Q: What about the “apparent Kd” value [2] of the same sequence?
A: Its value is 247 nM.

Q: What does the source list for “UACCGGGCGAUAGGAUAUAUCAGUUACUUCACAUGAGGAUCACCCAUGUUACCCGUGGAAAGUUGAUAGAAGGAUCCAGCUCCA”?
A: apparent Kd [1]: 44.8 nM; apparent Kd [2]: 41.2 nM

Q: Which results are given for “AGAAGACAUGAGGAUCACCCAUGUGAGGAUAUUACACUAGAAAACAGCCGCGUCUCGGUAAGAAGGCACUAUGG”?
A: apparent Kd [1]: 33.9 nM; apparent Kd [2]: 36.6 nM

Q: For “CGGACCUGAGAGAAGGGCAGCCGACAUGAGGAUCACCCAUGUAAUCGAGGACCAUCCUCAUUUUUGCAGGAUAUCUAUUGUUAU”, which “apparent Kd” value [1] is on record?
A: The value was 35.4 nM.

Q: And the “apparent Kd” value [2]?
A: The value was 37.3 nM.

Q: Which results are given for “AAGUGACAUGAGGAUCACCCAUGUGAGGAUAUGGCUGAACAGAAAUAUGGGAAAAGAGCCAGAAGGCACGCCGG”?
A: apparent Kd [1]: 62.3 nM; apparent Kd [2]: 112 nM

Q: How did the “apparent Kd” value [3] turn out when “AAAACUUAUCAGAAGGAACGCACUCAACCGUUGUUAGGAUAUGAUCACCUAACAUGAGGAUCACCCAUGUUCACAGUAGGAGAC” was run?
A: The value was 130 nM.

Q: And the “apparent Kd” value [4]?
A: Its value is 89.5 nM.

Q: Which “apparent Kd” value [1] does the source give for “CCAAAAUCGAAGAAGGCUAUGCGUACCAAUCUUAGAGGAUAUUCGACCUUAGCUAACAUGAGGAUCACCCAUGUGGGAAACACG” here?
A: Its value is 28 nM.

Q: And the “apparent Kd” value [2]?
A: The value was 19.5 nM.

Q: What does the source list for “AACAUGAGGAUCACCCAUGUCACAUACAAGUGGAGUUCUAUGAGAAGGGCGAAACGAAUGAGCACGCAGGAUAUCAGCGAUAAA”?
A: apparent Kd [3]: 13.5 nM; apparent Kd [4]: 11.3 nM

Q: “GUCUCAGACCGAGAUACCAGCUGGGUUUCCCACAUGAGGAUCACCCAUGUAUUCAGAUUAAGCCCUUGGCAGCUCAUCUAGGUCC” was tested. Which “apparent Kd” value (designed as: ON switch for theophylline, no ligand) did it give?
A: Its value is 15.8 nM.

Q: And the “apparent Kd” value (ligand present: theophylline, designed as: ON switch for theophylline)?
A: Its value is 20.9 nM.

Q: Which results are given for “UGUGCCUAGUAGAAGGCGCCGACUCGCUCACGGCGAGGAUAUACUACUCAGGGCACAUGAGGAUCACCCAUGUGUGAUUCGUAA”?
A: apparent Kd [1]: 103 nM; apparent Kd [2]: 23.1 nM

Q: Which “apparent Kd” value [1] does the source give for “CGACGCUUAGGAUAUUGGUACACCUACAUGAGGAUCACCCAUGUGACUCCUUUACAAGGGCAAGAAGGAAGUUGGU” here?
A: Its value is 110 nM.

Q: And the “apparent Kd” value [2]?
A: Its value is 221 nM.

Q: “CCGAACACUUAGAAGGAUUUAAUCUAUAAUUGAAUAGGAUAUAAGGCCUUACGUGCGAAUGAACACAUGAGGAUCACCCAUGUA” was tested. Which “apparent Kd” value [1] did it give?
A: The value was 15.1 nM.

Q: What about the “apparent Kd” value [2] of the same sequence?
A: Its value is 12.6 nM.

From the EternaBench riboswitch data
